Results: ChEMBL document CHEMBL1141377 (J Nat Prod, 2007)
Active and inactive are the calls of the source. The calls are words filed in the database; no cut-off is given here.

Key:
[1] = target: 20S proteasome; test: Inhibition of human 20S proteasome; type: subcellular
[2] = test system: MDA-MB-231; test: Cytotoxicity against human MDA-MB-231 cell line; type: functional, cell-based
[3] = Stability in neutral pH after 24 hrs; type: physicochemical; details: read-out: Stability
Procedure, shortened: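 Compound solutions in 20% MeOH incubated in horse serum or water at pH 7 for 24 h. Recovery estimated by HPLC.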

[4] = species: Homo sapiens; test: Inhibition of chymotrypsin up to 100 uM
[5] = target: Trypsin (Homo sapiens) (UniProt P07477+P07478+P35030); test: Inhibition of trypsin up to 100 uM; type: protein assay
[6] = test system: NCI-H460; test: Cytotoxicity against human H460 cell line; type: functional, cell-based
[7] = test system: HCT-116; test: Cytotoxicity against human HCT116 cell line; type: cell-based
[8] = test system: PBMC; test: Inhibition of LPS-induced TNFalpha production in human PBMC; type: functional, cell-based
Procedure, shortened: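 Human PBMC isolated from heparinized healthy-donor blood on 80% Percoll, washed twice in PBS, in RPMI1640 with 10% heat-inactivated FCS. Cells preincubated 1 h with compound or DMSO (final 0.1%), then stimulated with LPS (1 μg/mL). After overnight culture, supernatant TNF-α measured. IC50 reported.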

[9] = Stability in neutral pH after 48 hrs; type: physicochemical; details: read-out: Stability
[10] = Stability in alkaline pH after 48 hrs; type: physicochemical; details: read-out: Stability

Row | SMILES | IC50 [1] [µM] | IC50 [2] [µM] | remaining at 24 h [3] [%] | Activity [4] | Activity [5] | IC50 [6] [µM] | Activity [7] [nM] | IC50 [8] [µM] | remaining at 48 h [9] [%] | remaining at 48 h [10] [%]
1 | CCCCCC[C@H]1C(=O)N[C@@]2([C@@H](O)[C@@H]3C=CCCC3)C(=O)O[C@@]12C [CINNABARAMIDE A] | 0.001 | 1 | 50 | inactive | inactive | 1 | 10 | 0.5 | – | –
2 | CCCCCC(O)[C@H]1C(=O)N[C@@]2([C@@H](O)[C@@H]3C=CCCC3)C(=O)O[C@@]12C (stereo partly specified) [CINNABARAMIDE B] | 0.245 | – | 50 | inactive | inactive | – | – | – | – | –
3 | CCCCCC[C@H]1C(=O)N[C@@]2(C[C@@H]3C=CCCC3)C(=O)O[C@@]12C [CINNABARAMIDE C] | 0.012 | – | 50 | inactive | inactive | – | – | – | – | –
4 | CCCCCC(O)[C@H]1C(=O)N[C@](C(=O)O)([C@@H](O)[C@@H]2C=CCCC2)[C@@]1(C)O (stereo partly specified) [CINNABARAMIDE D] | 0.1 | – | – | inactive | inactive | – | – | – | – | –
5 | CCCCCC[C@H]1C(=O)N[C@](C(=O)O)([C@@H](O)[C@@H]2C=CCCC2)[C@@]1(C)O [CINNABARAMIDE E] | 0.136 | – | – | inactive | inactive | – | – | – | – | –
6 | CCCCCC[C@H]1C(=O)N[C@](C(=O)SC[C@H](NC(C)=O)C(=O)O)([C@@H](O)[C@@H]2C=CCCC2)[C@@]1(C)O [CINNABARAMIDE F] | 0.006 | – | – | inactive | inactive | – | – | – | > 90 | –
7 | CCCCCC[C@H]1C(=O)N[C@](C(=O)SC[C@H](NC(C)=O)C(=O)OC)([C@@H](O)[C@@H]2C=CCCC2)[C@@]1(C)O [CINNABARAMIDE G] | 0.0006 | – | – | inactive | inactive | – | – | – | 90 | 45
